Measurements: ChEMBL document CHEMBL3102849, “A heat shock protein 90 inhibitor that modulates the immunophilins and regulates hormone receptors without inducing the heat shock response” (Bioorg Med Chem Lett, 2014)
Active and inactive are the calls of the source. No cut-off for these calls is given here. Residues, ends and D or L forms follow the SMILES beside them.

How the values were obtained:
[1] = biological target: Heat shock protein HSP 90-beta (Homo sapiens) (UniProt P08238); assay: Inhibition of Hsp90 in human HeLa cells assessed as downregulation of FKBP52 protein level at 50 uM after 30 hours by Western blotting analysis; type: cell-based
How it was run: (§1)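 HeLa cells treated at 5μM and 50μM; lysates western blotted for FKBP51, FKBP52 and glucocorticoid receptor; bands normalized to GAPDH and compared with DMSO control; n≥3, mean±SEM.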

[2] = biological target: Heat shock protein HSP 90-beta (Homo sapiens) (UniProt P08238); assay: Inhibition of Hsp90 in human HeLa cells assessed as change in FKBP51 protein level at 50 uM after 30 hours by Western blotting analysis; type: cell-based; how it was run: as §1
[3] = biological target: Heat shock protein HSP 90-beta (Homo sapiens) (UniProt P08238); assay: Binding affinity to human Hsp90 assessed as inhibition of interaction with His/GST-tagged recombinant co-chaperone Cyp40 at 10 uM preincubated for 1 hr followed by co-chaperone addition measured after 1 hr by Western blotting analysis
How it was run: (§2)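 Purified native hsp90 combined with purified TPR co-chaperone (FKBP51, FKBP52, HOP, Unc45, CHIP, Cyp40 or TOM70), with increasing compound, 0–10 μM; hsp90–co-chaperone binding measured across the range.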

[4] = biological target: Heat shock protein HSP 90-beta (Homo sapiens) (UniProt P08238); assay: Binding affinity to human Hsp90 assessed as inhibition of interaction with His/GST-tagged recombinant co-chaperone TOM70 at 10 uM preincubated for 1 hr followed by co-chaperone addition measured after 1 hr by Western blotting analysis; how it was run: as §2
[5] = biological target: Heat shock protein HSP 90-beta (Homo sapiens) (UniProt P08238); assay: Binding affinity to human Hsp90 assessed as inhibition of interaction with His/GST-tagged recombinant co-chaperone CHIP at 10 uM preincubated for 1 hr followed by co-chaperone addition measured after 1 hr by Western blotting analysis; how it was run: as §2
[6] = biological target: Heat shock protein HSP 90-beta (Homo sapiens) (UniProt P08238); assay: Inhibition of Hsp90 in human HeLa cells assessed as downregulation of HSF1 protein expression at 5 uM to 50 uM after 30 hours by Western blotting analysis relative to DMSO-treated control; type: cell-based
How it was run: (§3)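 HeLa cervical carcinoma cells treated at 5μM and 50μM; cell lysates probed for the heat shock response proteins hsp70, hsp90 and HSF1 by western blot, compared with DMSO.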

[7] = biological target: Heat shock protein HSP 90-beta (Homo sapiens) (UniProt P08238); assay: Inhibition of Hsp90 in human HeLa cells assessed as downregulation of Hsp90 protein expression at 5 uM to 50 uM after 30 hours by Western blotting analysis relative to DMSO-treated control; type: cell-based; how it was run: as §3
[8] = biological target: Heat shock protein HSP 90-beta (Homo sapiens) (UniProt P08238); assay: Inhibition of Hsp90 in human HeLa cells assessed as change in Hsp70 protein expression at 5 uM to 50 uM after 30 hours by Western blotting analysis; type: cell-based; how it was run: as §3
[9] = biological target: Heat shock protein HSP 90-beta (Homo sapiens) (UniProt P08238); assay: Inhibition of Hsp90 (unknown origin) at 50 uM preincubated for 1 hr followed by denatured luciferase addition measured at 120 mins by bright glo luciferase refolding assay in presence of Hsp70/Hsp40/HOP relative to control
How it was run: (§4)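 Pure-protein refolding: heat-denatured firefly luciferase incubated with 0.5μM hsp90, 1μM hsp70, 0.2μM hsp40 and 0.1μM HOP; compound at 50μM; luciferase activity followed over time, expressed versus control; n=3, mean±SEM.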

[10] = biological target: Heat shock protein HSP 90-beta (Homo sapiens) (UniProt P08238); assay: Inhibition of Hsp90 (unknown origin) at 50 uM preincubated for 1 hr followed by denatured luciferase addition measured at 105 mins by bright glo luciferase refolding assay in presence of Hsp70/Hsp40/HOP relative to control; how it was run: as §4
[11] = biological target: Heat shock protein HSP 90-beta (Homo sapiens) (UniProt P08238); assay: Inhibition of Hsp90 (unknown origin) at 50 uM preincubated for 1 hr followed by denatured luciferase addition measured at 90 mins by bright glo luciferase refolding assay in presence of Hsp70/Hsp40/HOP relative to control; how it was run: as §4
[12] = biological target: Heat shock protein HSP 90-beta (Homo sapiens) (UniProt P08238); assay: Inhibition of Hsp90 (unknown origin) at 50 uM preincubated for 1 hr followed by denatured luciferase addition measured at 75 mins by bright glo luciferase refolding assay in presence of Hsp70/Hsp40/HOP relative to control; how it was run: as §4
[13] = biological target: Heat shock protein HSP 90-beta (Homo sapiens) (UniProt P08238); assay: Inhibition of Hsp90 (unknown origin) at 50 uM preincubated for 1 hr followed by denatured luciferase addition measured at 60 mins by bright glo luciferase refolding assay in presence of Hsp70/Hsp40/HOP relative to control; how it was run: as §4
[14] = biological target: Heat shock protein HSP 90-beta (Homo sapiens) (UniProt P08238); assay: Inhibition of Hsp90 (unknown origin) at 50 uM preincubated for 1 hr followed by denatured luciferase addition measured at 45 mins by bright glo luciferase refolding assay in presence of Hsp70/Hsp40/HOP relative to control; how it was run: as §4
[15] = biological target: Heat shock protein HSP 90-beta (Homo sapiens) (UniProt P08238); assay: Inhibition of Hsp90 (unknown origin) at 50 uM preincubated for 1 hr followed by denatured luciferase addition measured at 30 mins by bright glo luciferase refolding assay in presence of Hsp70/Hsp40/HOP relative to control; how it was run: as §4
[16] = biological target: Heat shock protein HSP 90-beta (Homo sapiens) (UniProt P08238); assay: Inhibition of Hsp90 (unknown origin) at 50 uM preincubated for 1 hr followed by denatured luciferase addition measured at 15 mins by bright glo luciferase refolding assay in presence of Hsp70/Hsp40/HOP relative to control; how it was run: as §4
[17] = biological target: T1, Heat shock protein HSP 90 (Oryctolagus cuniculus) (UniProt P11500); assay: Inhibition of Hsp90 in rabbit reticulocyte lysate at 50 uM measured at 90 mins by bright glo luciferase refolding assay relative to control
T1 sequence (whole entry): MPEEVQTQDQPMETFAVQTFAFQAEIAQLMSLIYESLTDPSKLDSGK
How it was run: (§5)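 Heat-denatured firefly luciferase incubated in rabbit reticulocyte lysate, the complete lysate system; compound at 50μM; refolding followed over time by luciferase activity relative to control; n=3, mean±SEM.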

[18] = biological target: T1, Heat shock protein HSP 90 (Oryctolagus cuniculus); assay: Inhibition of Hsp90 in rabbit reticulocyte lysate at 50 uM measured at 75 mins by bright glo luciferase refolding assay relative to control; how it was run: as §5
[19] = biological target: T1, Heat shock protein HSP 90 (Oryctolagus cuniculus); assay: Inhibition of Hsp90 in rabbit reticulocyte lysate at 50 uM measured at 60 mins by bright glo luciferase refolding assay relative to control; how it was run: as §5
[20] = biological target: T1, Heat shock protein HSP 90 (Oryctolagus cuniculus); assay: Inhibition of Hsp90 in rabbit reticulocyte lysate at 50 uM measured at 45 mins by bright glo luciferase refolding assay relative to control; how it was run: as §5
[21] = biological target: T1, Heat shock protein HSP 90 (Oryctolagus cuniculus); assay: Inhibition of Hsp90 in rabbit reticulocyte lysate at 50 uM measured at 30 mins by bright glo luciferase refolding assay relative to control; how it was run: as §5
[22] = biological target: T1, Heat shock protein HSP 90 (Oryctolagus cuniculus); assay: Inhibition of Hsp90 in rabbit reticulocyte lysate at 50 uM measured at 15 mins by bright glo luciferase refolding assay relative to control; how it was run: as §5
[23] = biological target: Heat shock protein HSP 90-beta (Homo sapiens) (UniProt P08238); assay: Binding affinity to human Hsp90 assessed as inhibition of interaction with His/GST-tagged recombinant co-chaperone TOM70 up to 10 uM preincubated for 1 hr followed by co-chaperone addition measured after 1 hr by Western blotting analysis
How it was run: (§6)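 In vitro binding assay: pure native hsp90 combined with individual purified TPR co-chaperones (Unc45, CHIP, TOM70, Cyp40, FKBP51, FKBP52), with compound added in increasing amounts up to 5 or 10 μM. Co-chaperone–hsp90 association was scored against the compound-free condition.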

[24] = biological target: Heat shock protein HSP 90-beta (Homo sapiens) (UniProt P08238); assay: Binding affinity to human Hsp90 assessed as inhibition of interaction with His/GST-tagged recombinant co-chaperone CHIP up to 10 uM preincubated for 1 hr followed by co-chaperone addition measured after 1 hr by Western blotting analysis; how it was run: as §6
[25] = biological target: Heat shock protein HSP 90-beta (Homo sapiens) (UniProt P08238); assay: Binding affinity to human Hsp90 assessed as inhibition of interaction with His/GST-tagged recombinant co-chaperone Unc45 up to 10 uM preincubated for 1 hr followed by co-chaperone addition measured after 1 hr by Western blotting analysis; how it was run: as §6
[26] = biological target: Heat shock protein HSP 90-beta (Homo sapiens) (UniProt P08238); assay: Binding affinity to human Hsp90 assessed as inhibition of interaction with His/GST-tagged recombinant co-chaperone CYP40 up to 10 uM preincubated for 1 hr followed by co-chaperone addition measured after 1 hr by Western blotting analysis; how it was run: as §6
[27] = biological target: Heat shock protein HSP 90-beta (Homo sapiens) (UniProt P08238); assay: Inhibition of human Hsp90 assessed as disruption of interaction with recombinant p23 up to 10 uM by Western blotting analysis
[28] = biological target: Heat shock protein HSP 90-beta (Homo sapiens) (UniProt P08238); assay: Inhibition of Hsp90 in human HeLa cells assessed as downregulation of FKBP52 protein level at 40 uM after 30 hours by Western blotting analysis in presence of proteasome inhibitor MG-132; type: cell-based
[29] = biological target: Heat shock protein HSP 90-beta (Homo sapiens) (UniProt P08238); assay: Inhibition of Hsp90 in human HeLa cells assessed as downregulation of FKBP51 protein level at 40 uM after 30 hours by Western blotting analysis in presence of proteasome inhibitor MG-132; type: cell-based
[30] = biological target: Heat shock protein HSP 90-beta (Homo sapiens) (UniProt P08238); assay: Inhibition of Hsp90 in human HeLa cells assessed as downregulation of glucocorticoid receptor protein level at 40 uM after 30 hours by Western blotting analysis in presence of proteasome inhibitor MG-132; type: cell-based
[31] = biological target: Heat shock protein HSP 90-beta (Homo sapiens) (UniProt P08238); assay: Binding affinity to human Hsp90 assessed as inhibition of interaction with His/GST-tagged recombinant co-chaperone FKBP51 up to 10 uM preincubated for 1 hr followed by co-chaperone addition measured after 1 hr by Western blotting analysis; how it was run: as §6
[32] = biological target: Heat shock protein HSP 90-beta (Homo sapiens) (UniProt P08238); assay: Inhibition of Hsp90 (unknown origin) at 50 uM preincubated for 1 hr followed by denatured luciferase addition measured after 2 hrs by bright glo luciferase refolding assay in presence of Hsp70/Hsp40/HOP relative to control
How it was run: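 Purified refolding system: heat-denatured firefly luciferase incubated with 0.5 μM hsp90, 1 μM hsp70, 0.2 μM hsp40 and 0.1 μM HOP plus test agent (1 μM or 50 μM). Luciferase activity was followed over time up to 2 h and expressed relative to control. n=3, mean±SEM.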

Chain of Heat shock protein HSP 90-beta (Homo sapiens) (P08238 whole entry): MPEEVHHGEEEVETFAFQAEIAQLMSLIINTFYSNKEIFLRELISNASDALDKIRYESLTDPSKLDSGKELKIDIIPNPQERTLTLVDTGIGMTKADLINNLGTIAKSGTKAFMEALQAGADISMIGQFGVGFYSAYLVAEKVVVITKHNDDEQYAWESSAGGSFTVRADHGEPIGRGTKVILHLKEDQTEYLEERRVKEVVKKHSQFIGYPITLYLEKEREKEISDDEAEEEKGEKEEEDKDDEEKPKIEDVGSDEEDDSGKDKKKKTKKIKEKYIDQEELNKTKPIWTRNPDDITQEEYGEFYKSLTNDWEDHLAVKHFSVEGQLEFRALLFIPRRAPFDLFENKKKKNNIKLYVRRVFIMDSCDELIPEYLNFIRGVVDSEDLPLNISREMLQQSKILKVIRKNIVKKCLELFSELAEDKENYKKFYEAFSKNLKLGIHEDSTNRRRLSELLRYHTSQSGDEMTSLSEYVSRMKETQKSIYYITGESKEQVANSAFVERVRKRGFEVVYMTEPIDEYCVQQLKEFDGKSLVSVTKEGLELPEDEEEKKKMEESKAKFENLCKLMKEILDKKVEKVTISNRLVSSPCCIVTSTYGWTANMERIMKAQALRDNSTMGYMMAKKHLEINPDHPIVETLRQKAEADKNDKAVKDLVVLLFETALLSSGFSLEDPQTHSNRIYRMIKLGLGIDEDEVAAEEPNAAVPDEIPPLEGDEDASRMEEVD

| SMILES | inhibition [6] [%] | inhibition [7] [%] | inhibition [8] | RLU [9] | RLU [10] | RLU [11] | RLU [12] | RLU [13] | RLU [14] | RLU [15] | RLU [16] | RLU [17] | RLU [18] | RLU [19] | RLU [20] | RLU [21] | RLU [22] | further results |
| --- | --- | --- | --- | --- | --- | --- | --- | --- | --- | --- | --- | --- | --- | --- | --- | --- | --- | --- |
| CO[C@H]1[C@H](OC(=O)c2ccc(C)[nH]2)[C@H](O)[C@@H](Oc2ccc3c(O)c(NC(=O)c4c[nH]c(C(=O)Nc5c(O)c6ccc(O[C@H]7OC(C)(C)[C@@H](OC)[C@H](OC(=O)c8ccc(C)[nH]8)[C@@H]7O)c(C)c6oc5=O)c4C)c(=O)oc3c2C)OC1(C)C | 50 | 50 | Active | 417 | 467 | 520 | 540 | 497 | 498 | 565 | 519 | 25400 | 22000 | 19200 | 15500 | 10600 | 4670 | inhibition [1]: Active; inhibition [2]: Active; inhibition [3]: Active; inhibition [4]: Active; inhibition [5]: Active |
| CC(C)C[C@@H]1NC(=O)[C@H](C(C)C)N(C)C(=O)[C@@H](CC(C)C)NC(=O)[C@@H](Cc2ccccc2)NC(=O)[C@@H]([C@H](OCc2ccccc2)c2ccccc2)NC1=O (HELM PEPTIDE1{[O=C([C@H](N[*:1])[C@H](OCc1ccccc1)c1ccccc1)[*:2]].[dF].[dL].[meV].L}$PEPTIDE1,PEPTIDE1,1:R1-5:R2$$$V2.0) | 50 | 50 | Active | 9190 | 8800 | 8670 | 7810 | 6340 | 5700 | 4360 | 3800 | 29600 | 25300 | 21800 | 16800 | 10800 | 5240 | inhibition [23]: Active; inhibition [24]: Active; inhibition [25]: Active; inhibition [26]: Active; inhibition [27]: Active; inhibition [28]: Active; inhibition [29]: Active; inhibition [30]: Active; inhibition [31]: Active; inhibition [32]: 55% |
